Consider 15 compounds from ChEMBL document CHEMBL1909573, “Synthesis and biological evaluation of (2,5-dihydro-1H-pyrrol-1-yl)-2H-chromen-2-ones as free radical scavengers” (Eur J Med Chem, 2011).

Experiment [1] concerns Radical scavenging activity. The experiment can be described thus: Antioxidant activity assessed as DPPH free radical scavenging activity at 100 uM after 60 mins. The class given is functional. An outline of the steps:
(§1)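 Compound solutions in ethanol were mixed with an equal volume of DPPH in absolute ethanol, giving compound concentrations of 50 and 100. Ethanol served as the control. Absorbance at 517 nm was read after 20 and 60 min at room temperature. Each run was done at least in triplicate, with the SD of absorbance under 10% of the mean.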
On the technique in general: DPPH is a stable violet radical that fades when it is reduced.

Experiment [2] can be described thus: Antioxidant activity assessed as hydroxyl radical scavenging activity at 100 uM after 30 mins. The experiment is classed as functional.
Experiment [3] has as its system Radical scavenging activity. The experiment in a line: Antioxidant activity assessed as DPPH free radical scavenging activity at 100 uM after 20 mins. The class given is functional. Put shortly:
as §1

A short description of experiment [4]: Antioxidant activity assessed as inhibition of superoxide anion radical production at 100 uM after 2 mins by nitroblue tetrazolium method. The experiment is classed as functional. Put shortly: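 This was a nitroblue tetrazolium assay. The mixture held […] in 19 mM phosphate buffer, pH 7.4. Compounds were preincubated 2 min before NADH was added. After 2 min at room temperature, absorbance at 560 nm was read against a PMS-containing blank. Runs were done at least in triplicate.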

Experiment [5] has as its system Radical scavenging activity. The experiment can be described thus: Antioxidant activity assessed as reduction in DPPH free radical at 50 uM after 60 mins. The class given is functional. Put shortly:
as §1

In experiment [6] the test system is Radical scavenging activity. The experiment can be described thus: Antioxidant activity assessed as DPPH free radical scavenging activity at 100 uM. The class given is functional. Put shortly:
as §1

Experiment [7] can be described thus: Antioxidant activity assessed as inhibition of AAPH-induced lipid peroxidation at 100 uM. The experiment is classed as functional.
In experiment [8] the test system is Radical scavenging activity. The experiment can be described thus: Antioxidant activity assessed as reduction in DPPH stable free radical at 50 uM after 20 mins. The experiment is classed as functional. Put shortly:
as §1

The test system of experiment [9] is Glycine max. The experiment in a line: Inhibition of soybean lipoxygenase assessed as conversion of sodium linoleate to 13-hydroperoxylinoleic acid at 100 uM. Put shortly: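 Soybean lipoxygenase was measured by UV absorbance. Runs were done at least in triplicate, with the SD of absorbance under 10% of the mean.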

Molecules are shown by their SMILES. Calls of active or inactive are those of the source. The rule behind the calls is not given here.

Take `Cc1cc(=O)oc2cc(-n3cccc3)ccc12`: the results for the Activity in experiment [1], in [3] and in [6] were 14%, 14% and “Dose-dependent effect”, respectively. Moreover, the inhibition (usually the percentage by which the read-out fell short of the control) in [2] came out at 9%; in experiment [7] it was 46%; in [9], 12%. Also, the inhibition result in experiment [4] is “inactive”. Besides, the result in [5] and in experiment [8] was inactive.

As for `Cc1c(C)c2c(c(C)c1O)CCC(C)(C(=O)O)O2` (stereo not drawn), the inhibition came out at 63% in [2] and 73% in experiment [7]. The Activity entry in experiment [6] is “Dose-dependent effect”.

On to `Cc1cc2ccc(=O)oc2cc1N1CC=CC1`, for which the Activity in [1] was 7%; in experiment [3], 5%; in experiment [6], “Dose-dependent effect”. Moreover, the inhibition is 41% in [2], 24% in experiment [7] and 52.5% in experiment [9]. For the same compound, the inhibition result in experiment [4] is “inactive”. The outcome in [5] and in [8] was inactive.

For `O=c1ccc2cc(N3CC=CC3)ccc2o1`, the Activity in experiment [1] came out at 71%; in experiment [3], 49%. Besides, the inhibition in experiment [2] was found to be 90%; in experiment [7], 86%. Also, in [4], the inhibition result was “inactive”. Further, the outcome in [5] and in experiment [8] was inactive.

In the case of `Cc1ccc2oc(=O)ccc2c1-n1cccc1`, the Activity in [1] was 7%; in [3] it was 7%; in [6], “Dose-dependent effect”. Also, the inhibition turned out to be 91% in [2], 71% in experiment [7] and 55.5% in experiment [9]. The inhibition entry in [4] is “inactive”. Besides, the result in experiment [5] and in experiment [8] was inactive.

For `O=c1ccc2ccccc2o1`, the Activity in [1] is 21%; in [3], 5%; in [6] it was “Dose-dependent effect”. Moreover, the values for the inhibition in [2] and in experiment [9] were 78% and 15%, respectively.

Turning to `Cc1ccc2oc(=O)ccc2c1N1CC=CC1`, the Activity in experiment [1] is 5%; in [3], 5%; in experiment [6], “Dose-dependent effect”. The inhibition entry in [4] was “inactive”. Further, the result in experiment [5] and in [8] was inactive. The inhibition in [7] was found to be 57%.

In the case of `CC(Cc1ccc(O)c(O)c1)C(C)Cc1ccc(O)c(O)c1` (stereo not drawn), the figures for the Activity in [1], in [3] and in [6] were 83%, 81% and “Dose-dependent effect”, respectively. Also, in experiment [9], the inhibition is 84%.

For the compound `Cc1cc2ccc(=O)oc2cc1-n1cccc1`, the Activity in experiment [1] is 13%; in experiment [3], 13%; in experiment [6] it was “Dose-dependent effect”. The inhibition in experiment [2] stood at 88%. Besides, the inhibition result in experiment [4] is “inactive”. Besides, the outcome in [5] and in experiment [8] was inactive.

As for `Cc1cc2oc(=O)ccc2cc1-n1cccc1`, the Activity was 14% in [1], 14% in experiment [3] and “Dose-dependent effect” in experiment [6]. In addition, in experiment [4], the inhibition entry is “inactive”. For the same compound, the result in experiment [5] and in experiment [8] was inactive.

Consider `Cc1cc2oc(=O)ccc2cc1N1CC=CC1`, for which the results for the Activity in experiment [1], in [3] and in experiment [6] were 10%, 9% and “Dose-dependent effect”, respectively. The inhibition in [2] is 77%; in experiment [7] it was 91%; in [9], 60%. In experiment [4], the inhibition result is “inactive”. Besides, the result in experiment [5] and in [8] was inactive.

As for `O=c1cc(N2CC=CC2)c2ccccc2o1`, the values for the Activity in experiment [1] and in experiment [3] were 27% and 8%, respectively. In addition, the results for the inhibition in [2], in experiment [7] and in [9] were 83%, 100% and 43%, respectively. Besides, in experiment [4], the inhibition result is “inactive”. The result in [5] and in experiment [8] was inactive.

As for `O=c1ccc2cc(-n3cccc3)ccc2o1`, the results for the Activity in [1], in [3] and in experiment [6] were 19%, 18% and “Dose-dependent effect”, respectively. The inhibition result in [4] is “inactive”. Further, the result in experiment [5] and in [8] was inactive. Moreover, in [7], the inhibition came out at 1%.

On to `Cc1cc(=O)oc2cc(N3CC=CC3)ccc12`, for which the Activity in experiment [1] is 20%; in experiment [3] it was 5%. In addition, the inhibition in experiment [2] was 85%; in experiment [7], 87%; in experiment [9], 28%. Also, the inhibition result in [4] was “inactive”. The outcome in experiment [5] and in experiment [8] was inactive.

In the case of `Cc1ccc2ccc(=O)oc2c1`, the results for the Activity in experiment [1], in experiment [3] and in [6] were 2%, 2% and “Dose-dependent effect”, respectively. For the same compound, the inhibition in [2] turned out to be 44%; in experiment [9], 89%.
